{"source": "paper PMC3796951", "about": "(Psychopharmacology, 2012)", "key": {"[1]": {"target": "D3 (Rattus norvegicus, UniProt P19020)", "sequence (P19020 whole entry)": "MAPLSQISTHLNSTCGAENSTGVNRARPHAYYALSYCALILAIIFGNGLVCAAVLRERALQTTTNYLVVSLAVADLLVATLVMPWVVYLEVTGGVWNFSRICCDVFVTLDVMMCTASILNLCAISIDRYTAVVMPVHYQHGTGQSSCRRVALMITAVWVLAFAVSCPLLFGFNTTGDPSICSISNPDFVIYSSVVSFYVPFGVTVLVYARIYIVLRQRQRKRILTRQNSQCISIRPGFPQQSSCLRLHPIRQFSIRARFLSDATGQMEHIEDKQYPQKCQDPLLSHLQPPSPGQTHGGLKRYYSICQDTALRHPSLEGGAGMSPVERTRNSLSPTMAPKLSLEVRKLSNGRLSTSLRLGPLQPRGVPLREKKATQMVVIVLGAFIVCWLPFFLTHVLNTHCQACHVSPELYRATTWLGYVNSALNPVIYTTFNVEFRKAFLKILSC", "assay": "Radioligand binding"}, "[2]": {"target": "H4 (Homo sapiens, UniProt Q9H3N8)", "assay": "Radioligand binding"}, "[3]": {"target": "[3H]DOB-labeled 5-HT2A receptors", "settings": "[3H]DOB-labeled 5-HT2A receptors (agonist high-affinity state) ref Egan et al. 2000; cited from earlier work"}, "[4]": {"target": "β3 (Homo sapiens, UniProt P13945)", "assay": "Radioligand binding"}, "[5]": {"target": "M4 (Homo sapiens, UniProt P08173)", "assay": "Radioligand binding"}, "[6]": {"target": "M2 (Homo sapiens, UniProt P08172)", "assay": "Radioligand binding"}, "[7]": {"target": "D2 (Homo sapiens, UniProt P14416)", "assay": "Radioligand binding"}, "[8]": {"target": "α1A (Homo sapiens, UniProt P35348)", "sequence (P35348 whole entry)": "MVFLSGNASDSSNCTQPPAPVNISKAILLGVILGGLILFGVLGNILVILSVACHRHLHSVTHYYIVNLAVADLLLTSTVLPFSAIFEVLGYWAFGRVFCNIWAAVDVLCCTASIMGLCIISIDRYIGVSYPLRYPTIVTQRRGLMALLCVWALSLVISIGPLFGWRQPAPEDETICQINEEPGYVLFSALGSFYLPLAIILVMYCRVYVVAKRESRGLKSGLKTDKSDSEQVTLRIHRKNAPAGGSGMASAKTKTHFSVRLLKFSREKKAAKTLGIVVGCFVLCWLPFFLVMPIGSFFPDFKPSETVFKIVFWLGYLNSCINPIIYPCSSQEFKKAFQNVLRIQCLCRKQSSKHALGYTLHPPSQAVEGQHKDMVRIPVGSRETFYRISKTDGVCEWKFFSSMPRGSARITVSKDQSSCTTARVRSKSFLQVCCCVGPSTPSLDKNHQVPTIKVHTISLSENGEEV", "assay": "Radioligand binding"}, "[9]": {"tested_on": "Male Sprague–Dawley rats", "assay": "Behavioral Pattern Monitor", "type": "in vivo, rat", "procedure,_shortened": "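Male Sprague–Dawley rats (250–275 g at arrival), pair-housed under a reverse 12-h light–dark cycle, were handled the day before testing and were naïve to the BPM. Pargyline (0 or 10 mg/kg) was given 20 min before the test compound; all dosing was s.c. at 1 ml/kg, n=7–8. Ten min after dosing, rats were placed in the BPM and monitored for 60 min in darkness. Crossings between eight sectors were counted in 10-min bins, and spatial d was derived from X–Y paths.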"}, "[10]": {"target": "M5 (Homo sapiens, UniProt P08912)", "assay": "Radioligand binding"}, "[11]": {"target": "M1 (Homo sapiens, UniProt P11229)", "assay": "Radioligand binding"}, "[12]": {"target": "D4 (Homo sapiens, UniProt P21917)", "assay": "Radioligand binding"}, "[13]": {"target": "D5 (Homo sapiens, UniProt P21918)", "assay": "Radioligand binding"}, "[14]": {"target": "NET (Homo sapiens, UniProt P23975)", "assay": "Radioligand binding"}, "[15]": {"target": "α1B (Homo sapiens, UniProt P35368)", "sequence (P35368 whole entry)": "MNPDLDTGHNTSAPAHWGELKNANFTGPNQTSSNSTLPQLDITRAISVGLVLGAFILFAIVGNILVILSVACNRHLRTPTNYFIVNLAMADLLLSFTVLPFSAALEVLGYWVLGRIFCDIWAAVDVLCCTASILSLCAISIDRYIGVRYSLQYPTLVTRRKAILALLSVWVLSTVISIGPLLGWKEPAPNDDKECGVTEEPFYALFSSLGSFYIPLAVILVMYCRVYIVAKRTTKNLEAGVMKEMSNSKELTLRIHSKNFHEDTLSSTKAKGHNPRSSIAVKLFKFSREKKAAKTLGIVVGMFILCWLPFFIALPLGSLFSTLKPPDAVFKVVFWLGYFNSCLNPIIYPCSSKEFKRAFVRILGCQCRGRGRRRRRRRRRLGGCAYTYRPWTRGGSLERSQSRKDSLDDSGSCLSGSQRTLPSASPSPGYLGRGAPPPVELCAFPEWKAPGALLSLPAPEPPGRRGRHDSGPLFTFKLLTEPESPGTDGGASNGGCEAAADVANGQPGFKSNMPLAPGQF", "assay": "Radioligand binding"}, "[16]": {"target": "SERT (Homo sapiens, UniProt P31645)", "sequence (P31645 whole entry)": "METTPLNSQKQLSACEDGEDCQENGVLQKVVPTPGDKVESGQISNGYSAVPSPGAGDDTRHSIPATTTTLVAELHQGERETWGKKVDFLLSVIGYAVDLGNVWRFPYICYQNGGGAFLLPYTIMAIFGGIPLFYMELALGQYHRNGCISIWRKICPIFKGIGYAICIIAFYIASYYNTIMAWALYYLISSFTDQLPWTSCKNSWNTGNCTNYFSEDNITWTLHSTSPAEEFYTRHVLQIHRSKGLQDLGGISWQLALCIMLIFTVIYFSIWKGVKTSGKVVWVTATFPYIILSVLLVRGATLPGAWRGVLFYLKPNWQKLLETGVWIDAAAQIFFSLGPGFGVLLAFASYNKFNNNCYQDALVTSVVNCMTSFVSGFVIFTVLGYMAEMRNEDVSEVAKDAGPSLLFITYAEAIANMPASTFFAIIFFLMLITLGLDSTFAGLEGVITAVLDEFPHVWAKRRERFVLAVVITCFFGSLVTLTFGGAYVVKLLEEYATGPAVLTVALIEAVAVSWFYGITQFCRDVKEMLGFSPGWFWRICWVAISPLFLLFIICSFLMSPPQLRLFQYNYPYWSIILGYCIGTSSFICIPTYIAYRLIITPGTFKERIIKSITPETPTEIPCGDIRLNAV", "assay": "Radioligand binding"}, "[17]": {"target": "MOR (Homo sapiens, UniProt P35372)", "assay": "Radioligand binding"}, "[18]": {"target": "DAT (Homo sapiens, UniProt Q01959)", "assay": "Radioligand binding"}, "[19]": {"target": "DOR (Homo sapiens, UniProt P41143)", "assay": "Radioligand binding"}, "[20]": {"tested_on": "humans", "settings": "hallucinogenic activity, parenteral ref Shulgin and Shulgin 1997; cited from earlier work"}, "[21]": {"target": "KOR (Homo sapiens, UniProt P41145)", "assay": "Radioligand binding"}, "[22]": {"target": "EP3 (Homo sapiens, UniProt P43115)", "assay": "Radioligand binding"}, "[23]": {"target": "H3 (Homo sapiens, UniProt Q9Y5N1)", "assay": "Radioligand binding"}, "[24]": {"target": "β2 (Homo sapiens, UniProt P07550)", "sequence (P07550 whole entry)": "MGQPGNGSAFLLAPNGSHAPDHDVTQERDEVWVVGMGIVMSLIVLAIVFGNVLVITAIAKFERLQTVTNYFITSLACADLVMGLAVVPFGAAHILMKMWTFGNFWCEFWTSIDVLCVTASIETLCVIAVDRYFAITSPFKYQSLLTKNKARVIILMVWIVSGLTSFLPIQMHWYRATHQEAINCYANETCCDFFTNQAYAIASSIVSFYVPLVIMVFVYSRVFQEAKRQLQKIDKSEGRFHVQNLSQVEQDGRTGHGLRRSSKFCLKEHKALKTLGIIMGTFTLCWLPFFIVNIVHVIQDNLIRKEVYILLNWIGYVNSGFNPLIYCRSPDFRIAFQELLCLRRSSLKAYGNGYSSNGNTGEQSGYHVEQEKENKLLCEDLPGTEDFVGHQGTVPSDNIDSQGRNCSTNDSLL", "assay": "Radioligand binding"}, "[25]": {"target": "β1 (Homo sapiens, UniProt P08588)", "assay": "Radioligand binding"}, "[26]": {"target": "M3 (Homo sapiens, UniProt P20309)", "assay": "Radioligand binding"}, "[27]": {"target": "α2A (Homo sapiens, UniProt P08913)", "sequence (P08913 whole entry)": "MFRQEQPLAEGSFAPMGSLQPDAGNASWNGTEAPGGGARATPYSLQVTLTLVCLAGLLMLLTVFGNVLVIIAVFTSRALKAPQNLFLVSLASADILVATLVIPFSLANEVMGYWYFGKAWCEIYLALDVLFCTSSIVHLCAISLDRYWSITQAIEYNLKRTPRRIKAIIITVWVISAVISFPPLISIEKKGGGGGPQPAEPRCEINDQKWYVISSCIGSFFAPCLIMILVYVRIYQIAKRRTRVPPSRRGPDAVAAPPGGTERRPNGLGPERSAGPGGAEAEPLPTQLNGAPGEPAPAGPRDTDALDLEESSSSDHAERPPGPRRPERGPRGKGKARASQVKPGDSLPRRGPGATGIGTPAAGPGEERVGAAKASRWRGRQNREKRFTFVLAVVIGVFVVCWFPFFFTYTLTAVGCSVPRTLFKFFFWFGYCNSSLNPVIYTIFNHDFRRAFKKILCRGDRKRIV", "assay": "Radioligand binding"}, "[28]": {"target": "sigma-1 (Homo sapiens, UniProt Q99720)", "assay": "Radioligand binding"}, "[29]": {"target": "α1D (Homo sapiens, UniProt P25100)", "sequence (P25100 whole entry)": "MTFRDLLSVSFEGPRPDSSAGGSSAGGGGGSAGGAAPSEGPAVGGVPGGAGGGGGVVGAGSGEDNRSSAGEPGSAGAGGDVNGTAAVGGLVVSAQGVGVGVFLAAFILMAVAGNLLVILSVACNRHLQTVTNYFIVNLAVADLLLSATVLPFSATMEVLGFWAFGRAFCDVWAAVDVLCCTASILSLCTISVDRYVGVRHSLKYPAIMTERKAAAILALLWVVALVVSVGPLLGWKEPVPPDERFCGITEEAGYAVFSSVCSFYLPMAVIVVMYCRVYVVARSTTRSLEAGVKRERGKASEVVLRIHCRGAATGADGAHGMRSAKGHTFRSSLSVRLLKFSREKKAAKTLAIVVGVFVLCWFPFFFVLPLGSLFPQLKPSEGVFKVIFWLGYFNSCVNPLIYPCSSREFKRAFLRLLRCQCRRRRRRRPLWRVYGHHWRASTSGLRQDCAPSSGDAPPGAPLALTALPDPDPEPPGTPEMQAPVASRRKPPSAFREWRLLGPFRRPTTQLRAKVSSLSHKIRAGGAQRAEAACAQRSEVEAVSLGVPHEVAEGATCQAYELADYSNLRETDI", "assay": "Radioligand binding"}, "[30]": {"target": "H2 (Homo sapiens, UniProt P25021)", "sequence (P25021 whole entry)": "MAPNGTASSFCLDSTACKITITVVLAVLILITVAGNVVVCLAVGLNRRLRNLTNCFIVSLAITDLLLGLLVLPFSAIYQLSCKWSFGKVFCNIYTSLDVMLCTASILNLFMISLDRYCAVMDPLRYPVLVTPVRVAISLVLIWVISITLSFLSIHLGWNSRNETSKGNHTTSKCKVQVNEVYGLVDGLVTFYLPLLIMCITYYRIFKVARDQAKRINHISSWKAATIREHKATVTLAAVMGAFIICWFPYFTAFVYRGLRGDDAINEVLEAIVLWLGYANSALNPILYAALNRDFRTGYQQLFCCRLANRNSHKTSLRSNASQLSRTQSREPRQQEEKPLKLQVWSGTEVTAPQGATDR", "assay": "Radioligand binding"}, "[31]": {"target": "Sigma-2 (Rattus norvegicus, UniProt Q5U3Y7)", "assay": "Radioligand binding"}, "[32]": {"target": "EP4 (Homo sapiens, UniProt P35408)", "assay": "Radioligand binding"}, "[33]": {"target": "H1 (Homo sapiens, UniProt P35367)", "sequence (P35367 whole entry)": "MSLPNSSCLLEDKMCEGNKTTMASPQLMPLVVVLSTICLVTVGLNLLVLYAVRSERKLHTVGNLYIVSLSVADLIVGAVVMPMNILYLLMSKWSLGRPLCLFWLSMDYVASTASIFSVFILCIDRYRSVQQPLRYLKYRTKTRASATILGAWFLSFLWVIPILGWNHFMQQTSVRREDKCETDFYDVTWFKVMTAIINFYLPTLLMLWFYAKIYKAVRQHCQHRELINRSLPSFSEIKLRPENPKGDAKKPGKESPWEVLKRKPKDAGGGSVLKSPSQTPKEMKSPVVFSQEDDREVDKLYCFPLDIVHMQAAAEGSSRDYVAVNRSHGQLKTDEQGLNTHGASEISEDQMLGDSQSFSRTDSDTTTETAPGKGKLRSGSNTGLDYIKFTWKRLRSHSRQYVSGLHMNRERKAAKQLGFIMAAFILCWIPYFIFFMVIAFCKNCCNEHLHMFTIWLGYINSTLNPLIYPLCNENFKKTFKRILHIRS", "assay": "Radioligand binding"}, "[34]": {"target": "D1 (Homo sapiens, UniProt P21728)", "assay": "Radioligand binding"}, "[35]": {"target": "α2C (Homo sapiens, UniProt P18825)", "sequence (P18825 whole entry)": "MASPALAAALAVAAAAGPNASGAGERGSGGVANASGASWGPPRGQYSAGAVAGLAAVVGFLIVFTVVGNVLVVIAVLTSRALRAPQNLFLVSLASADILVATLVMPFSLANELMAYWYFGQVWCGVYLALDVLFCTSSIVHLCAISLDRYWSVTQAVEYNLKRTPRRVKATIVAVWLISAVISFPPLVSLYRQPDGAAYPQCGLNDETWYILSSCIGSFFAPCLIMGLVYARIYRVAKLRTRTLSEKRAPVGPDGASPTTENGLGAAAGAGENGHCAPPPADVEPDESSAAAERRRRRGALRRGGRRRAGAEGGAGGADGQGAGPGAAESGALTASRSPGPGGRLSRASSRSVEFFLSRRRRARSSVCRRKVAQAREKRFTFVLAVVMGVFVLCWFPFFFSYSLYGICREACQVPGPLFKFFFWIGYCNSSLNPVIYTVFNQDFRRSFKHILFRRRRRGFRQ", "assay": "Radioligand binding"}, "[36]": {"tested_on": "5-HT2A receptor", "settings": "higher affinity than 5-MeO-DMT ref Roth et al. 1997; Egan et al. 2000; cited from earlier work"}, "[37]": {"tested_on": "MAOA", "settings": "pargyline 10 mg/kg, s.c. ref Ortmann et al. 1984; cited from earlier work"}, "[38]": {"tested_on": "MAOB", "settings": "pargyline 10 mg/kg, s.c. ref Ortmann et al. 1984; cited from earlier work"}, "[39]": {"settings": "Experiment 1, drug × time interaction, post hoc per 30-min block"}, "[40]": {"settings": "read-out: Ki nM (±SEM), [3H]prazocin, cloned human receptor"}, "[41]": {"settings": "read-out: Ki nM (±SEM), [3H]clonidine, cloned human receptor"}}, "note": "Where a name gives a salt, the structure may show the parent alone. Read-outs that look alike come from different tables or passages of the source."}
{"compound": "COc1ccc2[nH]cc(CCN(C)C)c2c1.O=C(O)C(=O)O", "note": "[5-MeO-DMT, 5-Methoxy-N, N-dimethyltryptamine oxalate]", "values": [{"measurement": "Ki", "setting": "[1]", "value": "> 10000", "unit": "nM"}, {"measurement": "Ki", "setting": "[2]", "value": "> 10", "unit": "µM"}, {"measurement": "Ki", "setting": "[3]", "value": 0.09, "unit": "µM"}, {"measurement": "Ki", "setting": "[4]", "value": "> 10", "unit": "µM"}, {"measurement": "Ki", "setting": "[5]", "value": "> 10", "unit": "µM"}, {"measurement": "Ki", "setting": "[6]", "value": "> 10", "unit": "µM"}, {"measurement": "Ki", "setting": "[7]", "value": "> 10", "unit": "µM"}, {"measurement": "Ki", "setting": "[8]", "value": 4370, "unit": "nM"}, {"measurement": "Effect on crossings (locomotor activity)", "setting": "[9]; Experiment 1, 0.1 mg/kg s.c. after pargyline 10 mg/kg", "value": "reduced crossings during the first half-hour, but did not increase activity during the second half-hour"}, {"measurement": "Effect on spatial d", "setting": "[9]; Experiment 1, 1.0 mg/kg s.c. after pargyline 10 mg/kg, second half-hour of session (p<0.01)", "value": "significantly reduced spatial d"}, {"measurement": "Effect on spatial d", "setting": "[9]; Experiment 1, 0.01 and 0.1 mg/kg s.c. after pargyline 10 mg/kg", "value": "no effect on spatial d"}, {"measurement": "Effect on crossings (locomotor activity)", "setting": "[9]; Experiment 1, 0.1 and 1.0 mg/kg s.c., vehicle-pretreated rats", "value": "reduced crossings"}, {"measurement": "Effect on spatial d", "setting": "[9]; [39]", "value": "post hoc analysis failed to confirm this for any specific 30-min block"}, {"measurement": "Effect on crossings (locomotor activity)", "setting": "[9]; Experiment 3, 0.3 to 3.0 mg/kg s.c. alone, first 10 min of testing (p<0.01)", "value": "significantly reduced crossings"}, {"measurement": "Effect on spatial d", "setting": "[9]; Experiment 3, 0.3 to 3.0 mg/kg s.c. alone, first or second half-hour, post hoc", "value": "failed to alter spatial d significantly"}, {"measurement": "Biphasic effects on locomotor activity", "setting": "[9]; Experiment 3, alone, up to 3 mg/kg s.c.", "value": "did not induce biphasic effects on locomotor activity"}, {"measurement": "Ki", "setting": "[10]", "value": "> 10", "unit": "µM"}, {"measurement": "Ki", "setting": "[11]", "value": "> 10", "unit": "µM"}, {"measurement": "Ki", "setting": "[12]", "value": "> 10", "unit": "µM"}, {"measurement": "Ki", "setting": "[13]", "value": "> 10", "unit": "µM"}, {"measurement": "Ki", "setting": "[14]", "value": "> 10", "unit": "µM"}, {"measurement": "Ki", "setting": "[15]", "value": 2190, "unit": "nM"}, {"measurement": "Ki", "setting": "[16]", "value": 3600, "unit": "nM"}, {"measurement": "Ki", "setting": "[17]", "value": "> 10", "unit": "µM"}, {"measurement": "Ki", "setting": "[18]", "value": "> 10", "unit": "µM"}, {"measurement": "Ki", "setting": "[19]", "value": "> 10", "unit": "µM"}, {"measurement": "Active parenteral dose in humans", "setting": "[20]", "value": "2 to 3", "unit": "mg"}, {"measurement": "Ki", "setting": "[21]", "value": "> 10", "unit": "µM"}, {"measurement": "Ki", "setting": "[22]", "value": "> 10", "unit": "µM"}, {"measurement": "Ki", "setting": "[23]", "value": "> 10", "unit": "µM"}, {"measurement": "Ki", "setting": "[24]", "value": 2680, "unit": "nM"}, {"measurement": "Ki", "setting": "[25]", "value": "> 10", "unit": "µM"}, {"measurement": "Ki", "setting": "[26]", "value": "> 10", "unit": "µM"}, {"measurement": "Ki", "setting": "[27]", "value": 938, "unit": "nM"}, {"measurement": "Ki", "setting": "[28]", "value": "> 10", "unit": "µM"}, {"measurement": "Ki", "setting": "[29]", "value": 439, "unit": "nM"}, {"measurement": "Ki", "setting": "[30]", "value": "> 10000", "unit": "nM"}, {"measurement": "Ki", "setting": "[31]", "value": 3690, "unit": "nM"}, {"measurement": "Ki", "setting": "[32]", "value": "> 10", "unit": "µM"}, {"measurement": "Ki", "setting": "[33]", "value": 7580, "unit": "nM"}, {"measurement": "Ki", "setting": "[34]", "value": "> 10", "unit": "µM"}, {"measurement": "Ki", "setting": "[35]", "value": 206, "unit": "nM"}]}
{"compound": "CN(C)CCc1c[nH]c2ccc(O)cc12", "note": "[bufotenine, 5-hydroxy-DMT]", "values": [{"measurement": "Affinity for the 5-HT2A receptor relative to 5-MeO-DMT", "setting": "[36]", "value": 10, "unit": "fold"}]}
{"compound": "C#CCN(C)Cc1ccccc1", "note": "[pargyline, pargyline hydrochloride]", "values": [{"measurement": "Effect on spatial d", "setting": "[9]; [39]", "value": "post hoc analysis failed to confirm this for any specific 30-min block"}, {"measurement": "MAOA inhibition", "setting": "[37]", "value": 78, "unit": "%"}, {"measurement": "MAOB inhibition", "setting": "[38]", "value": 92, "unit": "%"}]}
{"compound": "COc1ccc2[nH]cc(CCN(C)C)c2c1", "note": "[α,α,β,β-tetradeutero-5-MeO-DMT, α,α,β,β-Tetradeutero-5-methoxy-N,N-dimethyltryptamine (2:1) fumarate]", "values": [{"measurement": "Ki", "setting": "[1]; read-out: Ki nM (±SEM), [3H]N-methyl-spiperone, cloned rat receptor", "value": 7090, "unit": "nM"}, {"measurement": "Ki", "setting": "[8]; [40]", "value": 1010, "unit": "nM"}, {"measurement": "Ki", "setting": "[15]; [40]", "value": 841, "unit": "nM"}, {"measurement": "Ki", "setting": "[16]; read-out: Ki nM (±SEM), [3H]citalopram, cloned human transporter", "value": 2760, "unit": "nM"}, {"measurement": "Ki", "setting": "[24]; read-out: Ki nM (±SEM), [3H]CGP12177, cloned human receptor", "value": 4560, "unit": "nM"}, {"measurement": "Ki", "setting": "[27]; [41]", "value": 1870, "unit": "nM"}, {"measurement": "Ki", "setting": "[29]; read-out: Ki nM (±SEM), [125I]HEAT, cloned human receptor", "value": 202, "unit": "nM"}, {"measurement": "Ki", "setting": "[30]; read-out: Ki nM (±SEM), [3H]tiotidine, cloned human receptor", "value": 7160, "unit": "nM"}, {"measurement": "Ki", "setting": "[31]; read-out: Ki nM (±SEM), [3H]DTG, rat", "value": 7170, "unit": "nM"}, {"measurement": "Ki", "setting": "[33]; read-out: Ki nM (±SEM), [3H]pyrilamine, cloned human receptor", "value": "> 10000", "unit": "nM"}, {"measurement": "Ki", "setting": "[35]; [41]", "value": 274, "unit": "nM"}]}
{"compound": "O=C(O)/C=C/C(=O)O.[2H]C([2H])(c1c[nH]c2ccc(OC)cc12)C([2H])([2H])N(C)C.[2H]C([2H])(c1c[nH]c2ccc(OC)cc12)C([2H])([2H])N(C)C", "note": "[α,α,β,β-tetradeutero-5-MeO-DMT, α,α,β,β-Tetradeutero-5-methoxy-N,N-dimethyltryptamine (2:1) fumarate]", "values": [{"measurement": "Effect on spatial d", "setting": "[9]; Experiment 2, 3.0 mg/kg s.c., first 30 min of the session (p<0.01)", "value": "significantly increased spatial d"}, {"measurement": "Effect on spatial d", "setting": "[9]; Experiment 2, 3.0 mg/kg s.c., second 30 min of the session (p<0.01)", "value": "significantly reduced spatial d"}, {"measurement": "Effect on crossings (locomotor activity)", "setting": "[9]; Experiment 2, 0.3, 1.0 and 3.0 mg/kg s.c., first 20 min of the session", "value": "significantly reduced crossings"}, {"measurement": "Delayed increase in locomotor activity", "setting": "[9]; Experiment 2, 0.3 and 1.0 mg/kg s.c.", "value": "Neither of the lower doses tested (0.3 and 1.0 mg/kg) induced a delayed increase in activity"}]}
